Experimental data taken from ChEMBL document CHEMBL4330143, “Maximizing ER-α Degradation Maximizes Activity in a Tamoxifen-Resistant Breast Cancer Model: Identification of GDC-0927” (ACS Med Chem Lett, 2019).
Activity calls are given as the source filed them. The rule behind the calls is not given here.

Legend:
Cytochrome P450 3A4 = Cytochrome P450 3A4 (Homo sapiens, UniProt P08684); assay: Competitive inhibition of CYP3A4 (unknown origin); assay type: ADME
MCF7 = assay: Antiproliferative activity against human MCF7 cells after 5 days by CellTiter-Glo assay; details: MCF7, 120 h
Cytochrome P450 2C8 = target: T1, Cytochrome P450 2C8 (Homo sapiens, UniProt P10632); assay: Inhibition of CYP2C8 (unknown origin); assay type: ADME
T1 sequence (P10632 whole entry): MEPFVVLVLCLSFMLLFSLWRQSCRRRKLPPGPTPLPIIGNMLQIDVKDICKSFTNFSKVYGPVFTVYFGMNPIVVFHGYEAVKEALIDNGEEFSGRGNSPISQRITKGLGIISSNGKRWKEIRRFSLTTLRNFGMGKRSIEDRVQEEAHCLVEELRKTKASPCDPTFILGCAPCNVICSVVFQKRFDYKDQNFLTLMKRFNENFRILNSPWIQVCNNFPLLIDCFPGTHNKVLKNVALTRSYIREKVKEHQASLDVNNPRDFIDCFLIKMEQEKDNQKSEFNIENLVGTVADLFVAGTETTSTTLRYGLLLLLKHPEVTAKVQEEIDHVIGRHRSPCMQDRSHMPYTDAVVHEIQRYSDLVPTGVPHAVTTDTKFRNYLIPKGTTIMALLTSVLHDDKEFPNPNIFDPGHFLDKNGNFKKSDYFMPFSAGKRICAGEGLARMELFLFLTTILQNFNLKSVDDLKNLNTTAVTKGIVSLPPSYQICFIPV

[1] = Cmax in nude mouse xenografted with tamoxifen-resistant human MCF7 cells at 100 mg/kg, po daily for 28 days measured on day 28 post last dose; assay type: ADME, organism-based; parameters: dose 100 mg/kg, route oral; details: in vivo
Outline: (§1)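 Tamoxifen-resistant MCF-7 xenograft mice carrying subcutaneous 0.72 mg estradiol pellets. Plasma pharmacokinetics sampled on day 28 of the study, at take-down.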

[2] = AUC (0 to 24 hrs) in nude mouse xenografted with tamoxifen-resistant human MCF7 cells at 100 mg/kg, po daily for 28 days measured on day 28 post last dose; assay type: ADME, organism-based; parameters: time < 24 hr, dose 100 mg/kg, route oral; details: in vivo; outline: as §1
[3] = Unbound Cmax in nude mouse xenografted with tamoxifen-resistant human MCF7 cells at 100 mg/kg, po daily for 28 days measured on day 28 post last dose; assay type: ADME, organism-based; details: in vivo, 672 h; outline: as §1
[4] = target: T2, Progesterone receptor (Homo sapiens) (UniProt P06401); assay: Agonist activity at PR-A (unknown origin) by transcriptional reporter assay
T2 sequence (whole entry): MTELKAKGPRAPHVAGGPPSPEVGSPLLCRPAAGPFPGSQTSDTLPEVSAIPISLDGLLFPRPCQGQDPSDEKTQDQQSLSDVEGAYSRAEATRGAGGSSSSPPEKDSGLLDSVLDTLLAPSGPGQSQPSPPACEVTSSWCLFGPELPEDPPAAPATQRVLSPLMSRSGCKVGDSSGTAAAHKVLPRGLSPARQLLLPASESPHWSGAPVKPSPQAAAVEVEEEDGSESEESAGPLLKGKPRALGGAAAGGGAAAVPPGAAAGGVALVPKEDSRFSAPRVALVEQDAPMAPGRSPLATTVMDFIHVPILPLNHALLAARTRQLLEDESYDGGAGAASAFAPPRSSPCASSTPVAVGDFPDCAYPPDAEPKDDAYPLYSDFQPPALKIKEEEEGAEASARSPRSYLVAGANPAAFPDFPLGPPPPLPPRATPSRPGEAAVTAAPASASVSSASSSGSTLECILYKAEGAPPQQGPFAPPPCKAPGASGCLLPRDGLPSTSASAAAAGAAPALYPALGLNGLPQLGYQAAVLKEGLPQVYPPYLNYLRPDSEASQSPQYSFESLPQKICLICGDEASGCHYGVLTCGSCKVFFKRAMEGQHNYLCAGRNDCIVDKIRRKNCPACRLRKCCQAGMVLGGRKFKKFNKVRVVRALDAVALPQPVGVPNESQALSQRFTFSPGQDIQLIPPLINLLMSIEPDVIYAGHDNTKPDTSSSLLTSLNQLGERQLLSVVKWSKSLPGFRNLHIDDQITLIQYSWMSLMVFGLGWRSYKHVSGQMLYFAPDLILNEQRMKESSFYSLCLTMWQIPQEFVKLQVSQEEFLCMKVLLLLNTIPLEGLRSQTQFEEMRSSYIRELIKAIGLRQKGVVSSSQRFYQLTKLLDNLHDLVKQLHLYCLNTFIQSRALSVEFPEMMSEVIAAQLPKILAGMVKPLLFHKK

[5] = target: Voltage-gated inwardly rectifying potassium channel KCNH2 (Homo sapiens, UniProt Q12809); assay: Inhibition of human ERG by patch clamp method
Chain of Voltage-gated inwardly rectifying potassium channel KCNH2 (Q12809 whole entry): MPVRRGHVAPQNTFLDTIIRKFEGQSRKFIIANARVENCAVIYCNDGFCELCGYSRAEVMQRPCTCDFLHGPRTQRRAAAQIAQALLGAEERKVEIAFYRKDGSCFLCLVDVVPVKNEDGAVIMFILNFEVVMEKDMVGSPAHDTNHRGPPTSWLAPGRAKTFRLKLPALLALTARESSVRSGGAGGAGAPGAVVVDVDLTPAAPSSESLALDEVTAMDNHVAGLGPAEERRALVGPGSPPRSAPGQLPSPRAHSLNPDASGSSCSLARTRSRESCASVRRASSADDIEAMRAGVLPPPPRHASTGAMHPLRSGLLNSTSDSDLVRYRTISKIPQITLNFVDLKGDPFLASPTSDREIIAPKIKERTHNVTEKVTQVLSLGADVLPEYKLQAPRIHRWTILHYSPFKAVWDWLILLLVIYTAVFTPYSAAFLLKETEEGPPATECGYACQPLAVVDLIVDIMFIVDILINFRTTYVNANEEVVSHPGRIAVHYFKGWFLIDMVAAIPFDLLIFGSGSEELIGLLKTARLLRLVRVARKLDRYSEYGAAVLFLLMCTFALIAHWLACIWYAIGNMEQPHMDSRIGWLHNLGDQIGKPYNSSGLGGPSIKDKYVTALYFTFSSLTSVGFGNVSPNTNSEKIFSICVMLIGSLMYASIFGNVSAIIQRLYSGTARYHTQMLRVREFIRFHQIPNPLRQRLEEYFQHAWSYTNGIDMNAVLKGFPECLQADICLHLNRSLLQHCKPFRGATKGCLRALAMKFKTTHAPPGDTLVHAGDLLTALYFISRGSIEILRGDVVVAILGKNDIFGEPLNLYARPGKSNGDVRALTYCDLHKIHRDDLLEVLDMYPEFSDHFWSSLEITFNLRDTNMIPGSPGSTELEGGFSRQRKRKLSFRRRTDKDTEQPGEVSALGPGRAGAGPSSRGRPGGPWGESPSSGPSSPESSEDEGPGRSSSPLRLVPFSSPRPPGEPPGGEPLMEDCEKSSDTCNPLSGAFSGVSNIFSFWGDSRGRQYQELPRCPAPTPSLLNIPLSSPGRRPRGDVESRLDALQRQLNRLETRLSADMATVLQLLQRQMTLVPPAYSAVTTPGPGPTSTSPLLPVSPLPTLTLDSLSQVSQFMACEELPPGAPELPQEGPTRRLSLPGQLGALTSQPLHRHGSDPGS

[6] = AUC in rat at 10 mg/kg, po daily for 3 days measured on day 3 post last dose; assay type: ADME, organism-based; details: in vivo
[7] = target: Sodium-dependent dopamine transporter (Homo sapiens, UniProt Q01959); assay: Inhibition of dopamine transporter (unknown origin)
Chain of Sodium-dependent dopamine transporter (Q01959 whole entry): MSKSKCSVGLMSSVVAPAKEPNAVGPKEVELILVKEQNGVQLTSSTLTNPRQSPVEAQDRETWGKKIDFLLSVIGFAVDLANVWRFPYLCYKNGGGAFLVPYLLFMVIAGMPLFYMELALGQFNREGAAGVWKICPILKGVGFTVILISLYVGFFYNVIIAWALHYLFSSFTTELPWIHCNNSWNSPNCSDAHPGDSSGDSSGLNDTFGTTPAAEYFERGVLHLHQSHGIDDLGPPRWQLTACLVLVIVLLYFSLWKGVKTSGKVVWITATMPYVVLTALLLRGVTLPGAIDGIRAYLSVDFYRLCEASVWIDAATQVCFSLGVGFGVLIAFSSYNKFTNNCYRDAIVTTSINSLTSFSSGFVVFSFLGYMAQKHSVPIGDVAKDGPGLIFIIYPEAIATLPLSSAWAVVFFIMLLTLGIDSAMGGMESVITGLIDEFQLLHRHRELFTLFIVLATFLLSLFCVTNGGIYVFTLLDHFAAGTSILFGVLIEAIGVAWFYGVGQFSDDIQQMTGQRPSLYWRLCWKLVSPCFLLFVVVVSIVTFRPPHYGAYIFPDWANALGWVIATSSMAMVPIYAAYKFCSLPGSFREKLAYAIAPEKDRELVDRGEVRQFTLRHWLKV
Outline: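 Cell-based functional follow-up assay, done after hits in a radioligand binding panel run under protein-free conditions. Value reported as IC50.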

Cytochrome P450 2C19 = Cytochrome P450 2C19 (Homo sapiens, UniProt P33261); assay: Competitive inhibition of CYP2C19 (unknown origin); assay type: ADME
Chain of Cytochrome P450 2C19 (P33261 whole entry): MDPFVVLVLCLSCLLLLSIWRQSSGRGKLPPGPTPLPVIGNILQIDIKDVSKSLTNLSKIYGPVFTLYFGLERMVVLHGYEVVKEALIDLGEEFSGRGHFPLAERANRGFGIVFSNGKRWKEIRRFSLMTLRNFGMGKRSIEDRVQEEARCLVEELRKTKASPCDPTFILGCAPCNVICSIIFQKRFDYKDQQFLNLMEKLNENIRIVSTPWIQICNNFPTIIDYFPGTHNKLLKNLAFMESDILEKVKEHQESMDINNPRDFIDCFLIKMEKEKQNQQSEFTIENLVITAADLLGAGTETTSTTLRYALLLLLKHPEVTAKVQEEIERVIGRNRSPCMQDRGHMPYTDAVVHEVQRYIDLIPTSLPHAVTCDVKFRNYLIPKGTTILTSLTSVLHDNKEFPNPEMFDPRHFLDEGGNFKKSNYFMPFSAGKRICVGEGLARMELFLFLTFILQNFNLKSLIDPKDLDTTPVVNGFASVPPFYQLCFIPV

[8] = target: T3, Glucocorticoid receptor (Homo sapiens) (UniProt P04150); assay: Agonist activity at GR (unknown origin) by transcriptional reporter assay
T3 sequence (whole entry): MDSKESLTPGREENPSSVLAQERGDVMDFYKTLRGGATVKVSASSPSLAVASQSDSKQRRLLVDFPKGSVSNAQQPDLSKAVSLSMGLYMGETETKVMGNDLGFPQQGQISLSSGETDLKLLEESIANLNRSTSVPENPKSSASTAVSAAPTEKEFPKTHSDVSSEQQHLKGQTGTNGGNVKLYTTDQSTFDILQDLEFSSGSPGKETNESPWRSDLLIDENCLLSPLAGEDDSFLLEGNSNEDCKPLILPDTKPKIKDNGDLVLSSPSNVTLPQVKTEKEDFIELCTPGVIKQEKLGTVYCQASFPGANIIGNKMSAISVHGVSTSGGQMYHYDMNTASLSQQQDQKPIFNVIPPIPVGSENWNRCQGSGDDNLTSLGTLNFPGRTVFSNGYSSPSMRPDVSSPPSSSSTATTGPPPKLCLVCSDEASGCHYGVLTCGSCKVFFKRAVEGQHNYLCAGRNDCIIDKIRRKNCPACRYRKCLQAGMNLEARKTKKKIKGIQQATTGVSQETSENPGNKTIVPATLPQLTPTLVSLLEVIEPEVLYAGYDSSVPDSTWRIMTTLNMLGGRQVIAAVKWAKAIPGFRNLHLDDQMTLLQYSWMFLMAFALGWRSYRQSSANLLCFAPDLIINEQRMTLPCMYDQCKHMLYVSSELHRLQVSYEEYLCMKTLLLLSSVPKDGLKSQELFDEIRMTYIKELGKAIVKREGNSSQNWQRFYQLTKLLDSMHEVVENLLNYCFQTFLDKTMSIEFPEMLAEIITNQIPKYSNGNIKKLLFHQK

[9] = Genotoxicity in Salmonella typhimurium TA100 by Ames test; assay type: toxicity; details: salmonella enterica subsp. enterica serovar […]
[10] = target: T2, Progesterone receptor (Homo sapiens); assay: Antagonist activity at PR-A (unknown origin) by transcriptional reporter assay

Chain of Cytochrome P450 3A4 (P08684 whole entry): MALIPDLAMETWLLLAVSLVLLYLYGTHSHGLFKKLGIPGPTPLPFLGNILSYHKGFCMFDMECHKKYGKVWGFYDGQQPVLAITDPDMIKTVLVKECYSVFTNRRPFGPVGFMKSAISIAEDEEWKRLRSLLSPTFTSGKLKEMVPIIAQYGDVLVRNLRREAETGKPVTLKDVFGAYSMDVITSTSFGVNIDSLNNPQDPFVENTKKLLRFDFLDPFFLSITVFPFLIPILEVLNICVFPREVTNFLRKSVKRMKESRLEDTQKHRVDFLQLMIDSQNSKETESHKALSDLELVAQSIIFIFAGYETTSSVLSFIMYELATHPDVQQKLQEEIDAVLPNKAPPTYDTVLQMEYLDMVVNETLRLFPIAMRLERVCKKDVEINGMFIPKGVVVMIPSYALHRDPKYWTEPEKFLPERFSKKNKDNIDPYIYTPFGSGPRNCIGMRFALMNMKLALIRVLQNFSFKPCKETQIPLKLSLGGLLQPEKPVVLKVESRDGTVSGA

CC1=C(c2cccc(O)c2)[C@H](c2ccc(OCCN3CC(CF)C3)cc2)Oc2ccc(O)cc21
IC50 (Cytochrome P450 3A4): > 10 µM
IC50 (MCF7): 0.1 nM
IC50 (Cytochrome P450 2C8): 3 µM
Cmax [1]: 950 ng/mL
AUC at 24 h [2]: 6900 ng·h/mL
fCmax [3]: 0.018 µg/mL
Activity [4]: inactive
IC50 [5]: 4.6 µM
AUC at 72 h [6]: 160 ng·h/mL
IC50 [7]: 390 nM
IC50 (Cytochrome P450 2C19): > 10 µM
Activity [8]: inactive
Activity [9]: Non-Toxic
inhibition [10]: inactive
